Experimental data as given in ChEMBL document CHEMBL2375225, “Structure-activity relationship of 5-chloro-2-methyl-3-(1,2,3,6-tetrahydropyridin-4-yl)-1H-indole analogues as 5-HT(6) receptor agonists” (Eur J Med Chem, 2013).

Key:
[1] = biological target: T1, 5-hydroxytryptamine receptor 2C (Homo sapiens, UniProt P28335); assay: Displacement of [3H]-mesulergine from human 5HT2C receptor
T1 sequence (P28335 whole entry): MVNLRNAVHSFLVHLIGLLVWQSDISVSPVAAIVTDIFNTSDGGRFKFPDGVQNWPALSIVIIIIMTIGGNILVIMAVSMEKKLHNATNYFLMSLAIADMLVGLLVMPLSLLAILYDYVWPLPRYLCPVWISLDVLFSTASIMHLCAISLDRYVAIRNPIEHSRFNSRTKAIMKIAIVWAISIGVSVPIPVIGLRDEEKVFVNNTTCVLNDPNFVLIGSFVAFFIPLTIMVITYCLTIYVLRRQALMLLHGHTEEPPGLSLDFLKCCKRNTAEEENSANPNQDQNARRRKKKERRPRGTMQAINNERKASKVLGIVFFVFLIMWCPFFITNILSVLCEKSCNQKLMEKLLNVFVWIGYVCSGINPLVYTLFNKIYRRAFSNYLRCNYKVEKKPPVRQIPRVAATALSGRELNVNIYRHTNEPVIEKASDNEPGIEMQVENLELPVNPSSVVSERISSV

[2] = biological target: T2, 5-hydroxytryptamine receptor 6 (Homo sapiens, UniProt P50406); assay: Partial agonist activity at human 5HT6 receptor expressed in BHK cells assessed as stimulation of cAMP production after 45 minutes relative to control; type: functional, cell-based
T2 sequence (P50406 whole entry): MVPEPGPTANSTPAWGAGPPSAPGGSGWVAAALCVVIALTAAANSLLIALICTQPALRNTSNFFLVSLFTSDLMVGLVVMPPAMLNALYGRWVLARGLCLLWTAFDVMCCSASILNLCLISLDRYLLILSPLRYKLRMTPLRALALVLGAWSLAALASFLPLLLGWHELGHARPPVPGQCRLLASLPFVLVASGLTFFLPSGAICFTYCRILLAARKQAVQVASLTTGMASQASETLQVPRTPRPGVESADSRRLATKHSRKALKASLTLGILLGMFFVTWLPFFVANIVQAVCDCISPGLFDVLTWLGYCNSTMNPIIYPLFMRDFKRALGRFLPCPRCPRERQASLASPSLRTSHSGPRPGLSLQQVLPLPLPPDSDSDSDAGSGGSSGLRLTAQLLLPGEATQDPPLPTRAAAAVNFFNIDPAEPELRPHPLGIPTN
In short: (§1)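 BHK cells stably transfected with the human 5-HT6 receptor, grown in MEM-α with 10% dialysed heat-inactivated FCS at 37 °C under 5% CO2. Cells were detached with 5 mM EDTA in PBS, seeded at 10,000 cells/well and left to adhere ≥12 h. They were then washed and placed in serum-free MEM-α, exposed to compound for 45 min, washed with PBS, and intracellular cAMP measured by enzyme immunoassay.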

[3] = biological target: T2, 5-hydroxytryptamine receptor 6; assay: Partial agonist activity at human 5HT6 receptor expressed in BHK cells assessed as stimulation of cAMP production after 45 minutes; type: functional, cell-based; in short: as §1
[4] = biological target: T2, 5-hydroxytryptamine receptor 6; assay: Displacement of [3H]LSD from human 5HT6 receptor expressed in HEK cell membranes after 1 hr by liquid scintillation counting analysis; parameters: species or system HEK293
In short: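 Compounds were made up as 1 mM DMSO stocks and diluted in 20 mM HEPES, 0.1% ascorbic acid, pH 7.4. They were incubated 1 h at 37 °C with [3H]LSD (1 nM final) and membranes (23 µg protein) from HEK cells expressing human 5-HT6. Binding was stopped by filtration through GF/B filters presoaked in 0.1% polyethyleneimine, with three buffer washes, then counted by liquid scintillation. Single determination.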

[5] = biological target: 5-hydroxytryptamine receptor 2A (Homo sapiens, UniProt P28223); assay: Displacement of [3H]-ketanserin from human 5HT2A receptor
Sequence of 5-hydroxytryptamine receptor 2A (P28223 whole entry): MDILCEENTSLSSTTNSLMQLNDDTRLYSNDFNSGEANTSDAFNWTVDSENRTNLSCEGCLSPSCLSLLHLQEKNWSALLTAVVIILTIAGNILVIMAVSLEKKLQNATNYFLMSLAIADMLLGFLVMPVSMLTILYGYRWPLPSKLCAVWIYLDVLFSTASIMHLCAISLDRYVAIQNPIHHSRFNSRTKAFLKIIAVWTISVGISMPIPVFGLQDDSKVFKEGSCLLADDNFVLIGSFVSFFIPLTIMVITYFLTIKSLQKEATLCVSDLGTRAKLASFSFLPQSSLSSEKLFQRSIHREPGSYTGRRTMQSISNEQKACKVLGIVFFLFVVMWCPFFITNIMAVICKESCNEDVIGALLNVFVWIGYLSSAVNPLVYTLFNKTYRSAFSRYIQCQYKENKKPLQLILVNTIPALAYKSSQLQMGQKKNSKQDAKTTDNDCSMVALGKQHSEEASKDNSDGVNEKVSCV

[6] = biological target: T3, 5-hydroxytryptamine receptor 1A (Rattus norvegicus, UniProt P19327); assay: Displacement of [3H]-8-OH-DPAT from rat 5HT1A receptor
T3 sequence (P19327 whole entry): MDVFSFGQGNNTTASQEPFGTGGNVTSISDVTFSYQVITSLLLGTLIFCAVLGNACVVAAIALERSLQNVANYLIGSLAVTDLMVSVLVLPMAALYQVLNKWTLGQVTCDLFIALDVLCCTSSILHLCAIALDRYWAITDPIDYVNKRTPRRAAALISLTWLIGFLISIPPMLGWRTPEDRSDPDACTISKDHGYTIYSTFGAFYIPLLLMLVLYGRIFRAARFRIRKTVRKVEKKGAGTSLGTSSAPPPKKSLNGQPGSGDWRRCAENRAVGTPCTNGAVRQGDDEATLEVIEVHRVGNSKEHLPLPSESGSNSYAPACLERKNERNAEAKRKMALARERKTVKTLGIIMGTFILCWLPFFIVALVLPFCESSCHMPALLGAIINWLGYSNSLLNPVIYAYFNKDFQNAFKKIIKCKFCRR

[7] = biological target: 5-hydroxytryptamine receptor 7 (Homo sapiens, UniProt P34969); assay: Displacement of [3H]LSD from human 5HT7 receptor
Sequence of 5-hydroxytryptamine receptor 7 (P34969 whole entry): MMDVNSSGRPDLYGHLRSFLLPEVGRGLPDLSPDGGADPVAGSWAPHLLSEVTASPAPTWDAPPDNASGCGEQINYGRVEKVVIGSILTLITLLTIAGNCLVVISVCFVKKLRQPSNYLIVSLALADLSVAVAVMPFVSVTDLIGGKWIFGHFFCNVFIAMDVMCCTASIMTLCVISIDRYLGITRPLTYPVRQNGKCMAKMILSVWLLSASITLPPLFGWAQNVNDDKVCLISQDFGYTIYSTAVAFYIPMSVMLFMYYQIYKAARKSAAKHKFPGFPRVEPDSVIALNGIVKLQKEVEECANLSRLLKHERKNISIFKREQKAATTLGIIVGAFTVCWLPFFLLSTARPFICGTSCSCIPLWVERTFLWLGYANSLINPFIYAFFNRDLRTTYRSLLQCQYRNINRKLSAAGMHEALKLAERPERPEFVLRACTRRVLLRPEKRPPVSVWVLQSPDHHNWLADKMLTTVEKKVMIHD

[8] = biological target: Sodium-dependent serotonin transporter (Rattus norvegicus, UniProt P31652); assay: Displacement of [3H]-5-HT from rat SERT
Sequence of Sodium-dependent serotonin transporter (P31652 whole entry): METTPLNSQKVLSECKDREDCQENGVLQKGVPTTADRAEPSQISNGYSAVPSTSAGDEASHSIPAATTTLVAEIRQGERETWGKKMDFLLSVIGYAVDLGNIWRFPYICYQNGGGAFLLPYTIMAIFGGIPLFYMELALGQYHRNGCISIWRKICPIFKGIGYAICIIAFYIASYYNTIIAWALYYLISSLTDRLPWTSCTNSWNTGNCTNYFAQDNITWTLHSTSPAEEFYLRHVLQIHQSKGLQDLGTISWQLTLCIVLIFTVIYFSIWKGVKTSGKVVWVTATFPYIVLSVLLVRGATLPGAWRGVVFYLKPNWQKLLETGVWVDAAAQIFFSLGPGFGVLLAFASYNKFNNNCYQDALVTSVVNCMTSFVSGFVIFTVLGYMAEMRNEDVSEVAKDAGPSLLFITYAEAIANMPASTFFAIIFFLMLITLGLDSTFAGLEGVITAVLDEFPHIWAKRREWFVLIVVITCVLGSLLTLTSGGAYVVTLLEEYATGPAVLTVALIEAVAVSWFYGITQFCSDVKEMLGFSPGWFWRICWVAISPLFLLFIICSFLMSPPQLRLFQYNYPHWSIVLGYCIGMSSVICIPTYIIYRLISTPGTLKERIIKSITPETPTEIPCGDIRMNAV

[9] = Displacement of [3H]-5-HT from calf 5HT1D receptor; parameters: species or system Bos taurus
[10] = biological target: 5-hydroxytryptamine receptor 1B (Rattus norvegicus, UniProt P28564); assay: Displacement of [125I]-iodocyanopindolol from rat 5HT1B receptor
Sequence of 5-hydroxytryptamine receptor 1B (P28564 whole entry): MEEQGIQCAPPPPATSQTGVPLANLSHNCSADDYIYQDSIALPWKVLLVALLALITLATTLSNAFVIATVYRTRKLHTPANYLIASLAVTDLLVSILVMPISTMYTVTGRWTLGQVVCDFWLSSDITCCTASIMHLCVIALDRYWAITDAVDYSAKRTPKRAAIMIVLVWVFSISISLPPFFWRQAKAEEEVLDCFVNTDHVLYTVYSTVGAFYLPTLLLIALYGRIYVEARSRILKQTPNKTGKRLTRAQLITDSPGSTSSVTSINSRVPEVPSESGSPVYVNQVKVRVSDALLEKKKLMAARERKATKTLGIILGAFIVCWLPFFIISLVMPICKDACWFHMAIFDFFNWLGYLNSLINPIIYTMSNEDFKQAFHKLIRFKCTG

[11] = biological target: T2, 5-hydroxytryptamine receptor 6; assay: Agonist activity at human 5HT6 receptor expressed in BHK cells assessed as stimulation of cAMP production after 45 minutes relative to control; type: functional, cell-based; in short: as §1
[12] = biological target: T2, 5-hydroxytryptamine receptor 6; assay: Agonist activity at human 5HT6 receptor expressed in BHK cells assessed as stimulation of cAMP production after 45 minutes; type: functional, cell-based; in short: as §1
[13] = Displacement of [3H]-GR65630 from 5HT3 receptor in rat/mouse NG108 cells; type: cell-based
[14] = biological target: T2, 5-hydroxytryptamine receptor 6; assay: Displacement of [3H]LSD from human 5HT6 receptor expressed in CHO cell membranes after 1 hr by liquid scintillation counting analysis
[15] = biological target: T2, 5-hydroxytryptamine receptor 6; assay: Antagonist activity at human 5HT6 receptor expressed in human HeLa cells assessed as inhibition of 5HT-induced cAMP accumulation relative to control; type: functional, cell-based; parameters: scale not given: the % may be the effect or the level left
[16] = biological target: 5-hydroxytryptamine receptor 4 (Cavia porcellus, UniProt O70528); assay: Displacement of [3H]-GR113808 from guinea pig 5HT4 receptor
Sequence of 5-hydroxytryptamine receptor 4 (O70528 whole entry): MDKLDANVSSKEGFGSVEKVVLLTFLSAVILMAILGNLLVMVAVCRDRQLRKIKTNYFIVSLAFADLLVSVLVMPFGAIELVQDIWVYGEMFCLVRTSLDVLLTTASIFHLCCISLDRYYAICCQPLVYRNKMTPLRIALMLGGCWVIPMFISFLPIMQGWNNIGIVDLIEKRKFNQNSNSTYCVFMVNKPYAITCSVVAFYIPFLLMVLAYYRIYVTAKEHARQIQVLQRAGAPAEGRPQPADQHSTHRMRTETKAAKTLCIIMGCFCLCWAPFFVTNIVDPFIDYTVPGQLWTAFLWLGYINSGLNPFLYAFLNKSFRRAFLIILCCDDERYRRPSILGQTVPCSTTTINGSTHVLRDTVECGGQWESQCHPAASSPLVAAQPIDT

Q: For `Cc1[nH]c2ccc([N+](=O)[O-])cc2c1C1=CCNCC1`, which IC50 [1] is on record?
A: > 1 µM

Q: What about the Activity [2] of the same compound?
A: 28%

Q: What about the EC50 [3] of the same compound?
A: 0.032 µM

Q: What about the IC50 [4] of the same compound?
A: 0.01 µM

Q: What about the IC50 [5] of the same compound?
A: 1 µM

Q: And the IC50 [6]?
A: 0.89 µM

Q: What about the IC50 [7] of the same compound?
A: > 1 µM

Q: What about the IC50 [8] of the same compound?
A: > 1 µM

Q: What about the IC50 [9] of the same compound?
A: 0.31 µM

Q: And the IC50 [10]?
A: 0.57 µM

Q: With `Cc1[nH]c2ccc(Br)cc2c1C1=CCNCC1` as the compound, how does the IC50 [1] read?
A: 0.42 µM

Q: What about the IC50 [4] of the same compound?
A: 0.01 µM

Q: And the Activity [11]?
A: 100%

Q: And the IC50 [5]?
A: 0.4 µM

Q: What about the EC50 [12] of the same compound?
A: 0.0027 µM

Q: And the IC50 [6]?
A: 0.66 µM

Q: What about the IC50 [7] of the same compound?
A: 0.48 µM

Q: And the IC50 [8]?
A: 4.8 µM

Q: What about the IC50 [9] of the same compound?
A: 0.13 µM

Q: What about the IC50 [10] of the same compound?
A: 0.075 µM

Q: Which IC50 [1] does the source give for `Cc1[nH]c2ccc(-c3ccccc3)cc2c1C1=CCNCC1` here?
A: > 1 µM

Q: What about the IC50 [4] of the same compound?
A: 1 µM

Q: And the IC50 [5]?
A: > 1 µM

Q: And the IC50 [6]?
A: > 1 µM

Q: And the IC50 [7]?
A: 3.7 µM

Q: And the IC50 [8]?
A: > 1 µM

Q: What about the IC50 [9] of the same compound?
A: 0.39 µM

Q: And the IC50 [10]?
A: 0.14 µM

Q: With `N#Cc1ccc2[nH]cc(C3=CCNCC3)c2c1` as the compound, how does the Activity [2] read?
A: 44%

Q: And the EC50 [3]?
A: 0.13 µM

Q: And the IC50 [4]?
A: 0.02 µM

Q: With `CCCn1c(C)c(C2=CCNCC2)c2cc(Cl)ccc21` as the compound, how does the IC50 [4] read?
A: 0.08 µM

Q: For `C1=C(c2c(-c3ccccc3)[nH]c3ccccc23)CCNC1`, which IC50 [1] is on record?
A: 0.1 µM

Q: What about the IC50 [13] of the same compound?
A: 0.27 µM

Q: What about the IC50 [5] of the same compound?
A: 0.05 µM

Q: And the IC50 [6]?
A: > 1 µM

Q: And the IC50 [9]?
A: > 1 µM

Q: And the IC50 [10]?
A: > 1 µM

Q: Which results are given for `CSc1ccc2[nH]c(C)c(C3=CCNCC3)c2c1`?
A: Activity [2]: 58%; EC50 [3]: 0.0066 µM; IC50 [4]: 0.02 µM

Q: With `Cc1c(C2=CCNCC2)c2cc(Cl)ccc2n1C` as the compound, how does the IC50 [4] read?
A: 0.04 µM

Q: With `Cc1[nH]c2ccc(F)cc2c1C1=CCNCC1` as the compound, how does the IC50 [1] read?
A: 0.7 µM

Q: And the IC50 [4]?
A: 0.03 µM

Q: What about the Activity [11] of the same compound?
A: 100%

Q: And the IC50 [5]?
A: 0.95 µM

Q: And the EC50 [12]?
A: 0.0053 µM

Q: What about the IC50 [6] of the same compound?
A: > 1 µM

Q: What about the IC50 [7] of the same compound?
A: 3.1 µM

Q: And the IC50 [8]?
A: 1.9 µM

Q: And the IC50 [9]?
A: 0.16 µM

Q: What about the IC50 [10] of the same compound?
A: 0.2 µM

Q: Which IC50 [4] does the source give for `Cc1[nH]c2ccc(OC(C)C)cc2c1C1=CCNCC1` here?
A: 0.1 µM

Q: What does the source list for `Cc1c(C2=CCNCC2)c2cc(Cl)ccc2n1S(=O)(=O)c1ccccc1`?
A: IC50 [14]: 0.002 µM; Activity [15]: 0%

Q: For `COc1ccc2[nH]cc(C3=CCNCC3)c2c1` [RU-24969], which IC50 [13] is on record?
A: > 1 µM

Q: And the IC50 [9]?
A: 0.02 µM

Q: What about the IC50 [10] of the same compound?
A: 0.006 µM

Q: What does the source list for `Cc1[nH]c2ccc(-c3ccsc3)cc2c1C1=CCNCC1`?
A: IC50 [1]: > 1 µM; IC50 [4]: 0.7 µM; IC50 [5]: > 1 µM; IC50 [6]: > 1 µM; IC50 [7]: 0.69 µM; IC50 [8]: > 1 µM; IC50 [9]: 0.033 µM; IC50 [10]: 0.012 µM

Q: Which results are given for `Cc1[nH]c2ccc(NS(=O)(=O)c3ccccc3)cc2c1C1=CCNCC1`?
A: IC50 [14]: 0.029 µM; Activity [2]: 60%; EC50 [3]: 0.021 µM

Q: Which IC50 [4] does the source give for `Cc1[nH]c2ccc(Oc3ccccc3[N+](=O)[O-])cc2c1C1=CCNCC1` here?
A: 0.009 µM

Q: For `Cc1[nH]c2ccc(OS(=O)(=O)C(F)(F)F)cc2c1C1=CCNCC1`, which IC50 [1] is on record?
A: 0.99 µM

Q: And the Activity [2]?
A: 65%

Q: And the EC50 [3]?
A: 0.032 µM

Q: And the IC50 [4]?
A: 0.05 µM

Q: And the IC50 [5]?
A: > 1 µM

Q: And the IC50 [6]?
A: > 1 µM

Q: And the IC50 [7]?
A: 1.8 µM

Q: And the IC50 [8]?
A: > 1 µM

Q: What about the IC50 [9] of the same compound?
A: 0.035 µM

Q: What about the IC50 [10] of the same compound?
A: 0.029 µM

Q: Which IC50 [4] does the source give for `CCn1c(C)c(C2=CCNCC2)c2cc(Cl)ccc21` here?
A: 0.1 µM

Q: Which IC50 [1] does the source give for `Cc1[nH]c2ccccc2c1C1=CCNCC1` here?
A: 2.9 µM

Q: What about the Activity [2] of the same compound?
A: 78%

Q: What about the EC50 [3] of the same compound?
A: 1.1 µM

Q: What about the IC50 [16] of the same compound?
A: 1 µM

Q: What about the IC50 [13] of the same compound?
A: 2.3 µM

Q: What about the IC50 [4] of the same compound?
A: 0.2 µM

Q: And the IC50 [5]?
A: 1.5 µM

Q: What about the IC50 [6] of the same compound?
A: 5.7 µM

Q: What about the IC50 [7] of the same compound?
A: > 1 µM

Q: And the IC50 [8]?
A: > 1 µM

Q: And the IC50 [9]?
A: 1.2 µM

Q: And the IC50 [10]?
A: 0.89 µM
